In the library only some 4.3% were active in any assay of this set; here they are far more common.
TAAR1 ag: human TAAR1 agonism; Q96RJ0; CHO RD-HGA16 TAAR1, Fluo-8 calcium fluorescence; vehicle wells 0%, saturating PEA agonist 100%; activation, % at 3 µM; 360,000 tested, 0.99% active; AID 624467;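 active = activation above the mean activation of all test compounds in the run plus 3 SD, cut at about 38% in these data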
Target sequence (Q96RJ0 whole entry, looked up): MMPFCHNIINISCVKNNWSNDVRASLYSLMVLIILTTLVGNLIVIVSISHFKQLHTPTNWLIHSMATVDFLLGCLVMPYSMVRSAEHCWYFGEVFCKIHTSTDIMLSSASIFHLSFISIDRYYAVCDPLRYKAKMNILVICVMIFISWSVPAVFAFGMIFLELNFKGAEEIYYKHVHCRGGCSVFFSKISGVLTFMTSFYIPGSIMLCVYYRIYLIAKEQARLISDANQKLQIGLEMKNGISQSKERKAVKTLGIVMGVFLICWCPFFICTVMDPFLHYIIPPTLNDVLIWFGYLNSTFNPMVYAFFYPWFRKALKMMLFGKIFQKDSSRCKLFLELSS
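Assay system: CHO-derived RD-HGA16 cells with stable Gα16 and human TAAR1; timing: 17-24 h seeding, 75 min 37 °C dye, 30 min RT; read-out: % activation from peak over basal fluorescence ratio, DMSO-to-PEA scaled; measured by: kinetic Fluo-8 calcium fluorescence; benchmarks: low control DMSO, high control PEA (EC100); doses: 3 µM single concentration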
TAAR1 antag: human TAAR1 antagonism; Q96RJ0; CHO RD-HGA16 TAAR1, Fluo-8 calcium fluorescence, antagonist; inhibition, % at 3 µM; 360,000 tested, 1.5% active;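 active = inhibition above a per-plate cutoff, the mean inhibition of test compounds on that plate plus 3 SD, cut at about 49% in these data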
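Test system: RD-HGA16 CHO cells with stable hTAAR1 and Gα16 / Probe or stimulus: EC80 β-phenethylamine stimulus / Times: seeding 17-24 h prior, 75-min 37 °C, 30-min RT dye loading / Detection: Fluo-8 calcium-sensitive fluorescence / Read-out basis: % inhibition scaled between DMSO and EC80 PEA controls / Repeats: singlicate, one well per test compound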
GalR3 antagonist: blocks the human galanin receptor 3; 360,000 tested, 0.44% active; O60755; inhibition, % at 3 µM; HEK293 GalR3-CNG cAMP membrane potential fluorescence; galR3 body fused to GalR1 C-terminus; AID 651719;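 active = inhibition above the screen-wide average plus 3 SD, cut at about 13% in these data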;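 note: forskolin and galanin both at EC90 stimulate the cells; cAMP rise reported by CNG channel membrane potential dye signal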
Target sequence (O60755 1-299 limits assumed): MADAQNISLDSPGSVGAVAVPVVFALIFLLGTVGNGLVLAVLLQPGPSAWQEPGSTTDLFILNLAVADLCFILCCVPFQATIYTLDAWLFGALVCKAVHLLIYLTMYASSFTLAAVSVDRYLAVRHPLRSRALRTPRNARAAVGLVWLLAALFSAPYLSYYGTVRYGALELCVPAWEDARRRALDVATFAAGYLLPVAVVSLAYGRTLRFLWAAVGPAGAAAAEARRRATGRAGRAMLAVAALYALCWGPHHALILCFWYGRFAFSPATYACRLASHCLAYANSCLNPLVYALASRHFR
OX1R antag-1: human HCRTR1 antagonism; O43613; CHO/OX1R cells, Fluo-8 calcium fluorescence, orexin A; inhibition, % at 5 µM; 330,000 tested, 0.43% active; AID 434989;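 active = inhibition above its plate's threshold, mean inhibition of all tested compounds on the plate plus 3 SD, cut at about 37% in these data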
CHO parental Ca: counter-screen for OX1R antagonists: effect in parental CHO cells | parental CHO-K1, ATP-induced calcium, Fluo-8 fluorescence | inhibition, % at 5.6 µM | 330,000 tested, 0.63% active;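 active = inhibition above that plate's mean sample inhibition plus 3 SD, cut at about 26% in these data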
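Assay system: parental CHO cells; Read-out basis: percent inhibition of ATP-evoked calcium rise, normalized to controls; Benchmarks: ATP and no-ATP DMSO wells; Compound dosing: single nominal dose of 5.6 µM per compound; Signal: Fluo-8 calcium dye fluorescence; Also added: ATP as calcium-mobilizing challenge; Repeats: singlicate.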
OX1R antag-2: OX1R (human) antagonism; inhibition, % at 6.6 µM; O43613; 330,000 tested, 1.8% active; OX1R-expressing cells, FRET antagonist read-out; in the data active = inhibition mostly above about 38%, no sharp cut-off; inactive = mostly below about 40%
OX1R HTRF conf: confirmation of human orexin 1 receptor antagonists, HTRF format | shares compounds with OX1R antag-2 | inhibition, % at 6.6 µM | AID 492964 | OX1R-expressing cells, HTRF antagonist assay | 1,800 tested, 49% active; in the data active = inhibition above about 55%;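 note: CHO cells expressing OX1R stimulated with orexin A at about EC80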
CHO-K1 HTRF cnt: counter-screen: parental CHO-K1 HTRF response | shares compounds with OX1R antag-2 | parental CHO-K1 cells, HTRF counterscreen | inhibition, % at 6.6 µM | 1,800 tested, 48% active | AID 493232; in the data active = inhibition above about 17%
A number is an active result; 0 = inactive; - = no result shown; + = active, no number.

SMILES	TAAR1 ag	TAAR1 antag	GalR3 antagonist	OX1R antag-1	CHO parental Ca	OX1R antag-2	OX1R HTRF conf	CHO-K1 HTRF cnt
CCCNC(=O)C(Cc1ccccc1)NS(=O)(=O)c1cccc2nsnc12 (stereo not drawn)	0	0	0	0	0	125.7	0	26.6
O=Cc1c(Sc2ccccn2)nc2ccccn2c1=O	0	0	0	0	0	95.5	0	44.6
[O-][n+]1onc2c3ccnnc3ccc21	0	0	0	0	0	150	0	83
CCOc1ccc(N(CC(=O)N/N=C/c2cc([N+](=O)[O-])ccc2Cl)S(C)(=O)=O)cc1	0	0	0	0	0	81	0	0
O=c1c([N+](=O)[O-])cccn1Cc1ccccc1Cl	0	0	0	0	0	79	0	27
COc1cc2cnc(-c3ccsc3)cc2cc1OC	0	0	0	0	0	0	-	-
COc1ccc(CC(=O)N2CCN(c3ccccn3)CC2)cc1OC	0	0	0	0	0	0	-	-
N#Cc1cccn1-c1nccc(-c2cccs2)n1	0	0	0	0	0	86.5	74.5	0
Fc1ccc(-c2nc3ccccn3c2NCc2ccc3c(c2)OCO3)cc1	0	0	0	0	0	0	-	-
Fc1ccc(-c2cc3nc(-c4ccccc4)cc(N4CCOCC4)n3n2)cc1	0	0	0	0	0	0	-	-
COc1cccc(Nc2ncnc3c2cnn3-c2cccc(C)c2)c1	0	0	0	0	0	92	0	0
CC(Sc1ccc(S(=O)(=O)N2CCCCC2)cn1)C(N)=O (stereo not drawn)	0	0	0	-	-	-	-	-
O=[N+]([O-])c1ccc2nnn(O)c2c1	0	0	0	0	0	90.9	0	46.4
CN(CC(=O)NCCN1CCCCCC1)S(=O)(=O)c1cccc2nsnc12	0	0	0	0	0	80.4	0	41.5
O=C1C=C(Nc2ccc(O)cc2)C(=O)c2ccccc21	0	0	0	0	0	79	0	25
CCOC(=O)/C=C1/SCC(=O)N1CC(=O)Nc1ccc2c(c1)CCC2	0	0	0	-	-	-	-	-
Cn1cc(-c2csc(C(O)c3ccccc3)n2)cn1 (stereo not drawn)	0	0	0	-	-	-	-	-
CCOC(=O)N1CCC(NC(=S)Nc2ccc3nc(N4CCN(C)CC4)cc(C)c3c2)CC1	0	0	0	0	0	105	0	0
O=C(N[C@H]1CC[C@H](CCNS(=O)(=O)c2ccc(Cl)cc2)O[C@@H]1CO)c1cccc(F)c1	0	0	0	-	-	-	-	-
Cc1ccc2c(c1)c1nc3ccccc3nc1n2C	0	0	0	0	0	94.2	90.6	0
CCc1cc[n+](-c2nc([O-])sc2C=O)cc1	0	0	0	0	0	149	0	62
C[C@H](O)[C@@H]1C(=O)N2CCc3c([nH]c4c(-c5ccccc5)cccc34)[C@@H]2C[C@@H]1N(C)C(=O)OCc1ccccc1	0	0	0	-	-	-	-	-
COC(=O)C1CCN(C2=C(NS(=O)(=O)c3ccc(Cl)cc3)C(=O)c3ccccc3C2=O)CC1	0	0	0	0	0	97.6	0	59.4
Cc1c(C(=O)NCc2ccc3c(c2)OCCO3)sc(=O)n1Cc1cccc(C(F)(F)F)c1	0	0	0	-	-	-	-	-
COc1cccc2[nH]c(C(=O)NCC3CCCO3)cc12 (stereo not drawn)	0	0	0	0	0	0	-	-
SMILES	TAAR1 ag	TAAR1 antag	GalR3 antagonist	OX1R antag-1	CHO parental Ca	OX1R antag-2	OX1R HTRF conf	CHO-K1 HTRF cnt
O=C(NCC1CCN(C(=O)c2ccc([N+](=O)[O-])cc2)CC1)c1ccc([N+](=O)[O-])cc1	0	0	0	0	0	86	0	36
COC(=O)Nc1cccn(Cc2c(Cl)cccc2Cl)c1=O	0	0	0	0	0	0	-	-
O=C(O)c1ccc(NC2=C(N3CCOCC3)C(=O)c3ccccc3C2=O)cc1	0	0	0	0	0	0	-	-
O=c1[nH]c2ccc([N+](=O)[O-])cc2[nH]1	0	0	0	-	-	-	-	-
O=C(CSc1nnc2scc(-c3ccccc3)n12)Nc1nsc(-c2ccc(Cl)cc2)n1	0	0	0	0	0	0	-	-
NC1=NC(=O)/C(=C\c2ccc(O)c([N+](=O)[O-])c2)S1	0	0	0	0	0	90.5	69.3	57.9
COC(=O)C[C@H]1C=C[C@H](NC(=O)C2CCOCC2)[C@@H](CO)O1	0	0	0	-	-	-	-	-
Cn1cc([N+](=O)[O-])c(C(=O)NNC(=O)c2ccc([N+](=O)[O-])cc2)n1	0	0	0	0	0	98	0	53
Cc1ccc(S(=O)(=O)Oc2ccccc2[N+](=O)[O-])cc1	0	0	0	-	-	-	-	-
Cc1ccc(C2(c3ccc(C)cc3)CC2C(=O)NC(C)C)cc1 (stereo not drawn)	0	0	0	-	-	-	-	-
O=C(O)c1ccc2nc3c(nc2c1)-c1ccccc1C3=O	0	0	0	0	0	+	64.5	83.7
COC(=O)[C@]1(C)CCC[C@@]2(C)C3CC[C@@]4(C)C[C@]3(CCC21)CC(=O)N4Cc1ccc(OC)cc1 (stereo partly drawn)	0	0	0	0	0	0	-	-
COc1ccc(NC(=S)N(CCc2ccncc2)C(C)C)cc1Cl	0	0	0	-	-	-	-	-
Cc1ccc(-n2c3nc(=O)[nH]c(=O)c-3cc3cc([N+](=O)[O-])ccc32)cc1	0	0	0	0	0	84.5	56.0	65.0
O=[N+]([O-])c1cc(-c2nc(-c3ccncc3)no2)cc([N+](=O)[O-])c1	0	0	0	0	0	78	72	63
COc1c(C)cc(C(=O)C2CCCN(C(=O)c3ccc4cc[nH]c4c3)C2)cc1C (stereo not drawn)	0	0	0	0	0	82.4	71.9	0
COc1ccc(NC(=O)C[C@H]2C(=O)N(C3CCCCC3)C[C@@H]2CSC)cc1	0	0	0	-	-	-	-	-
CC(C)CNC(=S)N1CCC(Cc2ccccc2)CC1	0	0	0	-	-	-	-	-
CC(=O)N(C1=C(N2CCOCC2)C(=O)c2ccccc2C1=O)c1ccc(C(=O)O)cc1	0	0	0	0	0	125.0	98.1	86.0
CC(=O)c1nnn(-c2ccc([N+](=O)[O-])cc2)c1C	0	0	0	0	0	123	0	59
CCOc1ccc(NC(=O)COC(=O)C2COc3ccccc3O2)cc1 (stereo not drawn)	0	0	0	-	-	-	-	-
CCc1noc(C)c1C(=O)OCC(=O)Nc1ccc(F)cc1Cl	0	0	0	0	0	0	-	-

Compound activity deposited in PubChem BioAssay by The Scripps Research Institute Molecular Screening Center.
